In ChEMBL document CHEMBL4513216, “Probing the Open Global Health Chemical Diversity Library for Multistage-Active Starting Points for Next-Generation Antimalarials” (ACS Infect Dis, 2020) one finds cytotoxicity data, which are given here for 98 molecules.

The data set is described as follows: Toxicity liver stage against HepG2, at 10uM. Type of data set: cell-based. Set-up: test concentration 10 uM, cell line HepG2-A16-CD81EGFP. Particulars: human, HepG2-A16-CD81EGFP cells; read-out: INHIBITION
In a few lines: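 Uninfected HepG2-A16-CD81EGFP cells, 3 × 10^3 per well, 1536-well, plated on prespotted compound at 10 μM final, parasite-free screening media added to match infected plates; puromycin 10 μM positive, DMSO 0.5% negative; run in parallel with 48 h PbLuc assay at 37 °C, 5% CO2; viability by CellTiter-Glo luminescence, normalized to controls.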
Consider `Cc1cccnc1NC(=O)CSc1ccc2c(c1)OCCO2`, for which the cytotoxicity at 10 µM is -1.66%. The same measure for `O=C(COc1ccc(-n2cccn2)nn1)N1CCCC1`: 1.43%; for `CCc1cnc(N2C[C@@H]3[C@@H](C(=O)NC(C)C)CCS(=O)(=O)[C@@H]3C2)nc1`: -146%; for `O=C(c1cccnc1)N1CCOCC2(CCN(c3ncccn3)C2)C1` (stereo not drawn): 8.88%.

For `Cn1cc(C2CC(=O)NC23CCN(C(=O)C2CC=CC2)CC3)cn1` (stereo not drawn), the cytotoxicity at 10 µM is 8.13%.

Turning to `O=C(c1ccccn1)N1CCc2ncnc(N3CCOCC3)c2CC1`, the cytotoxicity at 10 µM was found to be 0.661%.

In the case of `CCCS(=O)(=O)N1CCc2onc(CNc3ncccn3)c2C1`, the cytotoxicity at 10 µM is -2.25%. Then `Cc1ccc(-n2ccc3nc(N4CCCC4)ncc3c2=O)cc1C`, with 7.51%; and `O=C1CCCN1Cc1noc(-c2ccc(Cl)cc2)n1`, with 5.56%. In the case of `O=C(c1cn(-c2cc(N3CCSCC3)ncn2)cn1)N1CCSCC1`, the cytotoxicity at 10 µM is -17.3%. The same measure for `CNc1ncccc1CN1CCN(C(C)=O)CC(C(N)=O)C1` (stereo not drawn): 2.31%. The same measure for `Cc1cccnc1C(=O)N1CCCC(Cc2cncc3ccccc23)C1` (stereo not drawn): -18%; for `Cc1cc(CCC2CN(Cc3ccccc3C(=O)O)CCO2)ncn1` (stereo not drawn): -19.9%. Then `NC(=O)c1ccc(=O)n(Cc2cc(Br)ccc2Cl)n1`, with 4.71%; and `CC(c1nc(-c2ccccc2)no1)N1CC(n2cccn2)C1` (stereo not drawn), with 1.62%. On to `N#Cc1cccc(OC2CCN(C(=O)c3cncc(O)c3)CC2)c1`, for which the cytotoxicity at 10 µM amounted to 7.28%. The same measure for `c1nc2onc(C3CC3)c2cc1-c1nnc(C2CC2)o1`: 8.03%. With `CC(C)(CNC(=O)c1ccco1)NC(=O)OC(C)(C)C`, the cytotoxicity at 10 µM is -2.43%. Then `CC(C)(CNC(=O)c1ccc(Cl)o1)NC(=O)OC(C)(C)C`, with -2.25%; and `Cn1cc(N2CCN(c3ccc(C#N)cc3Br)CC2=O)cn1`, with -5.48%; and `O=C(NCC1(O)CCSCC1)c1nccc2ccccc12`, with 4.59%. Then `CCCN(Cc1ccccc1O)S(=O)(=O)C(C)CC` (stereo not drawn), with 9.02%; and `Cc1ccc(C(=O)NC2CCCN(c3ncccn3)C2)cn1` (stereo not drawn), with -7.08%; and `CCc1nnsc1C(=O)NCc1c(C)nn(CCOC)c1C`, with -8.8%. Then `CC(C)N(C)C(=O)COc1ccc(-c2noc(C3CCCO3)n2)cc1` (stereo not drawn), with 4.24%.

As to `CCc1nc(CN2CCCC(NCCn3cncn3)C2)no1` (stereo not drawn), the cytotoxicity at 10 µM was -7.24%. With `OC(CN1CCN(CC2CC2)CC1)c1ccc(Br)cc1` (stereo not drawn), the cytotoxicity at 10 µM was -8.69%.

On to `CS(=O)(=O)NC1CCN(C(=O)c2ccc(Br)cc2)C1` (stereo not drawn), for which the cytotoxicity at 10 µM was found to be 4.94%.

On to `COCCn1ccc(NCc2sccc2C)n1`, for which the cytotoxicity at 10 µM came out at 5.6%. Turning to `CCN(CC)c1ccc(NC(=O)NC(C)Cn2cccn2)cn1` (stereo not drawn), the cytotoxicity at 10 µM was found to be 1.35%. Then `Cc1nnc2n1CCN(Cc1csc(-c3cnn(C)c3)n1)C2`, with -3.5%; and `Cc1c(C(=O)NCCN2C(=O)CCC2=O)sc2ccc(F)cc12`, with 2.11%. The same measure for `CN(C)c1ccc(NC(=O)c2ccnn2C)nc1`: 15.1%; for `CC(=O)N1CCCN(CCn2nc3ccccn3c2=O)CC1`: -137%.

On to `CC(C)NC(=O)c1nnn(-c2ccccc2)c1C1CC1`, for which the cytotoxicity at 10 µM was 2.2%.

On to `O=c1[nH]nc(CNc2cncc(Br)c2)[nH]1`, for which the cytotoxicity at 10 µM is -1.23%. Take `CCC(NCc1ccccc1Cl)c1ccccc1OCC(=O)NC` (stereo not drawn): the cytotoxicity at 10 µM stood at 13.3%. The same measure for `Cc1ccc(CN(C)C)cc1NC(=O)C1CC=CC1`: -8%. For the molecule `CS(=O)(=O)NCCNC(=O)Cc1ccc(Br)s1`, the cytotoxicity at 10 µM was -7.21%. As for `CN(CCCc1cc(-c2ccc(F)cc2)n(C)n1)CC(N)=O`, the cytotoxicity at 10 µM is -8.71%.

As to `O=C(COc1cccc2c1CCC2=O)NCCSc1ccccc1`, the cytotoxicity at 10 µM is -1.22%. The same measure for `CC(C)c1noc(-c2ccc(N(C)C3CCOCC3)nc2)n1`: -17.6%; for `CN(Cc1cc[nH]n1)C(=O)C1CC(=O)N(Cc2ccncc2)C1` (stereo not drawn): 1.59%. Then `COc1ccccc1Oc1ncccc1CNC(=O)[C@H](C)O`, with -2.64%; and `Cc1occc1C(=O)N1CCCC1c1ccc(C(=O)N2CCOCC2)s1` (stereo not drawn), with -143%; and `CCC(NC(=O)c1cnc(N(C)C)nc1C)c1ccncc1` (stereo not drawn), with -2.9%. Consider `O=C(CCC1CCN(C(=O)c2cnco2)CC1)NCc1cccc(Cl)c1`, for which the cytotoxicity at 10 µM is -8.48%.

In the case of `Cn1ncc2c(N3CC(N4CCCCC4)C3)nc(C3CCCC3)nc21`, the cytotoxicity at 10 µM was -5.07%. As to `Cn1cc(CN(C(=O)c2ccc3ncsc3c2)C2CC2)cn1`, the cytotoxicity at 10 µM was determined as 3.11%. Then `CCN(CCc1nc2cc(C)ccc2[nH]1)C(=O)COC`, with -5.89%. In the case of `CC(C)(O)C1CCCN(C(=O)Nc2nc(-c3ccccc3)ns2)C1` (stereo not drawn), the cytotoxicity at 10 µM was -137%. The same measure for `CC(C)C1CN(Cc2c[nH]cn2)CCCN1CC1CC1` (stereo not drawn): 0.127%; for `Cc1nc(C(C)C)sc1C(=O)NCCSc1nccn1C`: -1.7%; for `CCCc1nnc(N(C)CC2CCN(CC(C)C)C2)o1` (stereo not drawn): -1.41%. With `CCc1ncc(C(=O)N(C)CC2Cc3ccccc3O2)cn1` (stereo not drawn), the cytotoxicity at 10 µM is -0.734%.

Regarding `Cc1cc(C)cc(S(=O)(=O)NCC2CNCCOC2)c1` (stereo not drawn), the cytotoxicity at 10 µM is -1.86%. Then `CN(CC1(CO)CCCC1)C(=O)c1cc(COc2ccccc2F)[nH]n1`, with 6.2%. The same measure for `O=C(NCc1nc[nH]n1)c1cc(COc2ccccc2F)[nH]n1`: -3.58%; for `COc1ccc(C(=O)N2CCN(CCO)CC2)c(F)c1`: -3.79%. The same measure for `CCN(CC)S(=O)(=O)c1cccc(C(=O)N(C)Cc2ccsc2)c1`: -6.8%. As for `CN(Cc1ccsc1)C(=O)c1ccc(S(=O)(=O)NC(C)(C)C)cc1`, the cytotoxicity at 10 µM is -8.01%. The same measure for `NC(=O)Cn1cc(NC(=O)N2CCN(c3ccccc3)CC2)cn1`: -8.45%.

For `CN1CCCC1CNC(=O)CCCOc1ccc(Br)cc1` (stereo not drawn), the cytotoxicity at 10 µM is -7.69%. The same measure for `Cc1nc(C2CCCN2Cc2ccon2)no1` (stereo not drawn): -18%; for `COc1ccccc1OCCC(=O)N1CCCCC1c1nccs1` (stereo not drawn): -15.7%. Then `CN(C)c1cc(CNC(=O)Nc2cccnc2N2CCCC2)ccn1`, with -20.5%; and `CCN1CCOC(CNCc2csc(C)n2)C1` (stereo not drawn), with -5.13%; and `Cc1nn(C)c(N(C)C)c1CNC(C)COc1ccc(F)cc1` (stereo not drawn), with -4.38%. Then `CCn1cc(NC(=O)NCc2ccc(CO)c(F)c2)cn1`, with 8.69%. `COc1c(CNC2CCc3ccccc32)c(C)nn1C` (stereo not drawn): the cytotoxicity at 10 µM turned out to be 7.08%. In the case of `COc1cccc(CN2CCCCC2Cn2nc(C)nc2C)c1` (stereo not drawn), the cytotoxicity at 10 µM is -11.5%.

Turning to `Cc1cnn(CC2CN(Cc3nc4ccccc4o3)CCO2)c1` (stereo not drawn), the cytotoxicity at 10 µM was -3.49%.

For `Cc1ccc(C(O)CN2CCN(Cc3nccn3C)CC2)cc1C` (stereo not drawn), the cytotoxicity at 10 µM is -37%. On to `NC(=O)Cn1cc(NC(=O)NCCN2CCc3ccccc3C2)cn1`, for which the cytotoxicity at 10 µM is -9.52%.

Take `CCc1nc(C2CCCN(C(=O)c3ccncc3)C2)no1` (stereo not drawn): the cytotoxicity at 10 µM is -13%. The same measure for `CCn1cnnc1CNC(=O)N1CCN(Cc2ccsc2)CC1`: -15.4%; for `CCn1cc(CN2CCCN(C(=O)c3ccco3)CC2)cn1`: -11.3%; for `CNc1cc2c(nn1)CCN(C(=O)c1cc(C)no1)C2`: -15.8%.

Turning to `COc1ccc2c(c1)CN(c1cc(N3CCCC3CO)ncn1)CC2` (stereo not drawn), the cytotoxicity at 10 µM is -4.16%. Then `CCOc1ccc(CC(CNC(=O)c2ccc(C)o2)C(N)=O)cc1` (stereo not drawn), with 3.58%; and `O=C(Cc1ccc2c(c1)CCC2)N1CCCC(n2cccn2)C1` (stereo not drawn), with -7.81%. The same measure for `Cc1nc(CN2CCN(C(=O)c3c(C)noc3C)CC2)cs1`: -23.2%; for `Cc1ccc(C(=O)N2CCc3c(CNc4ncccn4)cncc3C2)o1`: 9.21%. Then `Cc1ccc(CN2C[C@H](OCC3CCOCC3)[C@H]3COC[C@H]32)o1`, with -4.58%. On to `Cc1ncnc2c1CCN(Cc1ccccn1)CC2`, for which the cytotoxicity at 10 µM was -10.4%. On to `c1cncc(OC[C@@]23CCO[C@@H]2CCN(Cc2cccs2)C3)c1`, for which the cytotoxicity at 10 µM worked out at 14.6%. For the molecule `O=C(CN1CC(c2nc(-c3ccco3)no2)C1)NCCc1ccccc1`, the cytotoxicity at 10 µM is -9.54%. The same measure for `CCN(CC)[C@@H]1CN(C(=O)c2ccnnc2)[C@@H]2CCCO[C@H]12`: -146%; for `Cc1cnc(N2C[C@@H]3CCN(CC(=O)N(C)C)C(=O)[C@H]3C2)nc1`: -19%. Then `CO[C@@H]1CCN(Cc2cccc(C)n2)[C@@H]2CN(Cc3ccncc3)C[C@@H]21`, with 0.951%; and `c1cncc(COCC2CN(Cc3cccnc3)Cc3ccnn3C2)c1` (stereo not drawn), with -136%. The same measure for `O=C(c1cccc(F)c1)N1C[C@H]2CN(Cc3ccccn3)C[C@H]2C1`: -1.92%. As to `CC(=O)N1[C@H](CN(C)C)C[C@@H]2CN(C(=O)Cc3cccs3)CC[C@@H]21`, the cytotoxicity at 10 µM was -0.155%.

Take `Cc1ccc(C(=O)N2C[C@@H]3CCN(C(C)C)C[C@@H]3C2)cn1`: the cytotoxicity at 10 µM is -6.54%.

Turning to `CCc1c(C(=O)N2C[C@@H]3CC[C@H]2CN(c2cnccn2)C3)csc1C`, the cytotoxicity at 10 µM turned out to be 13.3%.

Take `CN1[C@@H]2CC[C@H]1CN(C(=O)c1nnc3n1CCCCC3)CC2`: the cytotoxicity at 10 µM was -5.43%.

`O=C1CCC2(CCN(Cc3cscn3)CC2)CN1C1CCC(O)CC1` (stereo not drawn): the cytotoxicity at 10 µM is -4.33%.

For `CSc1nc(N)cc(N2C[C@H]3CC[C@@H](C2)N(CC2CC2)C3=O)n1`, the cytotoxicity at 10 µM amounted to 0.291%.
